Data reported in ChEMBL document CHEMBL1126262, “2-(Aminomethyl)chromans that inhibit iron-dependent lipid peroxidation and protect against central nervous system trauma and ischemia” (J Med Chem, 1992).
Where “and” joins values, the source holds several entries; their conditions need not be identical. Equal entries are not always repeated. Calls of active or inactive are those of the source. The calls are words filed in the database; no cut-off is given here.

What was measured:
Rattus norvegicus = species on record: Rattus norvegicus; test: Tested in vitro for the inhibition of iron-dependent lipid peroxidation against rat brain homogenates, by malondialdehyde (MDA) formation assay; assay type: functional
Mus musculus [1] = test: Tested in vivo for neuroprotectant activity against mouse head injury(MHI) model.; assay type: functional
Procedure, shortened: (§1)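 Unanesthetized male CF-1 mice (17-20 g), concussive head injury from 50-g weight dropped 18 cm (~900 g-cm). Vehicle (0.05 N HCl or 0.5% Tween 80) or drug, 0.001-30.0 mg/kg, iv bolus within 5 min postinjury (oral where indicated). Blind grip-string test at 1 h; groups of 20-25 mice, vehicle plus four dose groups; Duncan's multiple range test.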

Mus musculus [2] = species on record: Mus musculus; test: Lowest effective dosage in Mouse Head Injury Assay.; assay type: functional; procedure, shortened: as §1
Mus musculus [3] = test: Antagonistic activity against potassium cyanide induced cytotoxic hypoxia in male CF-1 mice at a dose of 10 mg/kg(p<0.05); assay type: organism-based; design: dose 10 mg/kg; details: in vivo
Mus musculus [4] = test: Antagonistic activity against potassium cyanide induced cytotoxic hypoxia in male CF-1 mice at a dose of 20 mg/kg(p<0.05); assay type: organism-based; design: dose 20 mg/kg; details: in vivo
Mus musculus [5] = test: Tested in vivo for neuroprotectant activity against mouse head injury(MHI) model; IA = Inactive; assay type: functional, organism-based; procedure, shortened: as §1

Compound | IC50 (Rattus norvegicus; Rattus norvegicus, Brain) | Grip score (Mus musculus [1]) | Lowest effective dose (Mus musculus [2]) | other results
Cc1c(C)c2c(c(C)c1O)CCC(C)(C(=O)N1CCN(c3ccc(Cl)cc3)CC1)O2 (stereo not given) | 0.8 µM |  |  | 
Cc1c(C)c2c(c(C)c1O)CCC(C)(C(=O)NCCCc1ccccc1)O2 (stereo not given) | 1 µM |  |  | 
Cc1c(C)c2c(c(C)c1O)CCC(C)(C(=O)N(C)CCc1ccccn1)O2 (stereo not given) | 5.4 µM |  |  | 
Cc1c(C)c2c(c(C)c1O)CCC(C)(C(=O)NCCc1ccccn1)O2 (stereo not given) | 11 µM |  |  | 
Cc1c(C)c2c(c(C)c1O)CCC(C)(CN1CCN(c3ccc(Cl)cc3)CC1)O2 (stereo not given) | 0.9 µM |  |  | 
Cc1c(C)c2c(c(C)c1O)CCC(C)(C(=O)N1CCN(c3ncccn3)CC1)O2 (stereo not given) | 23 µM | 12 | 1 mg/kg | 
Cc1c(C)c2c(c(C)c1O)CCC(C)(C(=O)N1CCNCC1)O2 (stereo not given) | 10 µM |  |  | 
Cc1c(C)c2c(c(C)c1O)CCC(C)(CNc1ccncc1)O2 (stereo not given) | 16 µM |  |  | 
CC(=O)Oc1c(C)c(C)c2c(c1C)CCC(C)(CN1CCN(c3cc(N4CCCC4)nc(N4CCCC4)n3)CC1)O2 (stereo not given) | 1.5 µM | 9.2 | 1 mg/kg | 
Cc1c(C)c2c(c(C)c1O)CCC(C)(C(=O)N1CCCC1)O2 (stereo not given) | 10 µM |  |  | 
Cc1c(C)c2c(c(C)c1O)CCC(C)(CN1CCN(c3cc(N4CCCC4)nc(N4CCCC4)n3)CC1)O2.Cl.Cl (stereo in doubt; 60) |  | 11.5 | 0.001 mg/kg | IC50 (Rattus norvegicus): 1.1 µM
Cc1c(C)c2c(c(C)c1O)CCC(C)(C(=O)NCCCCc1ccccc1)O2 (stereo not given) | 0.7 µM |  |  | 
Cc1c(C)c2c(c(C)c1O)CCC(C)(CN1CCN(c3cc(N4CCCC4)nc(N4CCCC4)n3)CC1)O2.Cl.Cl.O (stereo not given) |  | 13.7 and 14.7 |  | LD50 (Mus musculus [3]): 114%; LD50 (Mus musculus [4]): 134.2%; IC50 (Rattus norvegicus): 0.6 µM
Cc1c(C)c2c(c(C)c1O)CCC(C)(CNCCCCc1ccccc1)O2 (stereo not given) | 0.8 µM |  |  | 
CC(=O)Oc1c(C)c(C)c2c(c1C)CCC(C)(C(=O)N1CCN(c3cc(N4CCCC4)nc(N4CCCC4)n3)CC1)O2 (stereo not given) | 17 µM |  |  | 
COc1ccccc1N1CCN(C(=O)C2(C)CCc3c(C)c(O)c(C)c(C)c3O2)CC1 (stereo not given) | 15 µM | 12.8 | 0.01 mg/kg | 
Cc1c(C)c2c(c(C)c1O)CCC(C)(CNCCN(C)C)O2 (stereo not given) | 1.7 µM |  |  | Grip score (Mus musculus [5]): inactive
COc1ccc(CCNCC2(C)CCc3c(C)c(O)c(C)c(C)c3O2)cc1OC.Cl (stereo not given) | 1 µM | 8.4 | 0.01 mg/kg | 
COc1ccc(CNCC2(C)CCc3c(C)c(O)c(C)c(C)c3O2)cc1OC (stereo not given) | 11 µM |  |  | 
CCN(CC)c1ccc(N2CCN(CC3(C)CCc4c(C)c(O)c(C)c(C)c4O3)CC2)nc1N(CC)CC.Cl.O (stereo not given) | 1 µM | 11.9 | 0.01 mg/kg | 
Cc1c(C)c2c(c(C)c1O)CCC(C)(C(=O)Nc1ccncc1)O2 (stereo not given) | 2.3 µM | 11.5 | 0.01 mg/kg | 
COc1ccc(CNC(=O)C2(C)CCc3c(C)c(O)c(C)c(C)c3O2)cc1OC (stereo not given) | 5.5 µM |  |  | 
C[C@H]1C[C@@H]2[C@H]([C@@H](O)C[C@@]3(C)[C@H]2CC[C@]3(O)C(=O)COC(=O)CCC(=O)[O-])[C@@]2(C)C=CC(=O)C=C12.[Na+] [METHYLPREDNISOLONE SODIUM SUCCINATE] |  | 13.5 | 15 mg/kg | 
Cc1c(C)c2c(c(C)c1O)CCC(C)(CN1CCN(c3cc(N4CCCC4)nc(N4CCCC4)n3)CC1)O2.Cl.Cl (stereo in doubt; 59) |  | 14.4 |  | IC50 (Rattus norvegicus): 1.5 µM
COc1ccccc1N1CCN(CC2(C)CCc3c(C)c(O)c(C)c(C)c3O2)CC1 (stereo not given) | 1 µM |  |  | Grip score (Mus musculus [5]): inactive
Cc1c(C)c2c(c(C)c1O)CCC(C)(CN1CCN(c3ccccn3)CC1)O2.Cl.O (stereo not given) | 1 µM | 10.7 | 0.01 mg/kg | 
Cc1c(C)c2c(c(C)c1O)CCC(C)(CN1CCNCC1)O2 (stereo not given) | 1 µM |  |  | 
